Experimental data as given in ChEMBL document CHEMBL5032502, “Syntheses, Biological Evaluations, and Mechanistic Studies of Benzo[c][1,2,5]oxadiazole Derivatives as Potent PD-L1 Inhibitors with In Vivo Antitumor Activity” (J Med Chem, 2021).
Active and inactive are the calls of the source. The rule behind the calls is not given here.

Tests used:
[1] = target: Programmed cell death protein 1/Programmed cell death 1 ligand 1 (Homo sapiens, UniProt Q9NZQ7); test: Inhibition of human PD-1/PD-L1 interaction assessed as blockade activity incubated for 15 mins by HTRF assay; type: protein-complex assay
Sequence of Programmed cell death protein 1/Programmed cell death 1 ligand 1 (Q15116 whole entry): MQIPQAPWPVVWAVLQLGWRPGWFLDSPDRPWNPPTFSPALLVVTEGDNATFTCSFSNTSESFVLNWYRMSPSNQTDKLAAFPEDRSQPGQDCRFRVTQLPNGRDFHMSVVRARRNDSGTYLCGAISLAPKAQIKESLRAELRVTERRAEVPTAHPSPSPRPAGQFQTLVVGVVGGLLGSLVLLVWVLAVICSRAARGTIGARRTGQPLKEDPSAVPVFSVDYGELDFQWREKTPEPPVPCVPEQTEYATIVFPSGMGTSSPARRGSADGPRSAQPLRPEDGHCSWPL
Sequence of Programmed cell death protein 1/Programmed cell death 1 ligand 1 (Q9NZQ7 whole entry): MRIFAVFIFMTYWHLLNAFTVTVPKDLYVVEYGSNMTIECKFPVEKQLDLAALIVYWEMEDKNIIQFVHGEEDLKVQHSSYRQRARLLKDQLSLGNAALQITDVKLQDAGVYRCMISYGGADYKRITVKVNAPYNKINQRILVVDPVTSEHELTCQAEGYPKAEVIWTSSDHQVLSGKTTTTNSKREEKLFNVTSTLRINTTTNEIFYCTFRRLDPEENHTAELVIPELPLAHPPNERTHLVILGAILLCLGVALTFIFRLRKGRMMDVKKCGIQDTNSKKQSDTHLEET
Method in brief: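 Tag1-PD-L1 and Tag2-PD-1 proteins preincubated with compound (0.1 nM to 10 μM, triplicate) 15 min at room temperature, then anti-Tag1-Eu³⁺/anti-Tag2-XL665 added for 2 h at room temperature. Excitation 337 nm, emission 665 and […]. Signal taken as 665/615 ratio ×10 000; IC50 fitted from inhibition rates.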

[2] = tested on: MC-38; test: Antitumor activity against PD-L1 humanized mouse MC38 cells implanted in PD-L1 humanized C57BL/6 mouse assessed as tumor growth inhibition at 5 mg/kg, po measured after 27 days; type: functional; settings: MC-38, po, 648 h, time 27 day, read-out: TGI
Method in brief: (§1)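 Female PD-L1-humanized C57BL/6 mice, 6 weeks old, injected in the right flank with 1 × 10⁶ MC38-hPD-L1(Tg)-mPDL1(KO) cells in PBS. At 50 mm³ tumours, animals randomized to 0.5% CMC-Na vehicle or drug by daily oral gavage. Tumours measured twice weekly, volume = 0.5 × L × W². Sacrifice on day 27. TGI = (1 − Vt/Vv) × 100. n = 8.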

[3] = Subacute toxicity in C57BL/6 mouse assessed as organ weight change po observed for 30 days; settings: in vivo, 720 h
[4] = Toxicity in C57BL/6 mouse assessed as effect on ALT level at 2000 mg/kg, po observed for 30 days; type: organism-based; settings: in vivo, 720 h, time 30 day
[5] = tested on: MC-38; test: Antitumor activity against mouse MC38 cells implanted in C57BL/6 mouse assessed as tumor growth inhibition at 150 mg/kg, po measured after 14 days; type: functional; settings: MC-38, po, 336 h, time 14 day, read-out: TGI
[6] = tested on: MC-38; test: Antitumor activity against PD-L1 humanized mouse MC38 cells implanted in PD-L1 humanized C57BL/6 mouse assessed as tumor growth inhibition at 25 mg/kg, po measured after 30 days; type: functional; settings: MC-38, po, 720 h, time 30 day, read-out: TGI
Method in brief: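 PD-L1-humanized C57BL/6 mice given 1 × 10⁶ MC38-hPD-L1(Tg)-mPDL1(KO) cells in the right flank. Once tumours reached 50 mm³, randomized into three groups: CMC-Na vehicle, 25 or 50 mg/kg by daily oral gavage for 30 days. TGI from mean tumour volume of treated versus vehicle groups. n = 6.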

[7] = Clearance in C57BL/6 mouse at 2 mg/kg, iv measured upto 24 hrs by LC-MS analysis; type: ADME, organism-based; settings: in vivo
Method in brief: (§2)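 Male animals fasted 12 h before dosing. Plasma levels measured by LC-MS, with the prodrug quantified as the parent acid. Mean ± SEM, n = 3.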

[8] = Cmax in C57BL/6 mouse at 10 mg/kg, po measured upto 24 hrs by LC-MS analysis; type: ADME, organism-based; set-up: route oral, dose 10 mg/kg, time <=24; settings: in vivo; method in brief: as §2
[9] = Toxicity in C57BL/6 mouse assessed as body weight loss at 2000 mg/kg, po observed for 30 days; settings: in vivo, 720 h
[10] = tested on: B16-F10; test: Antitumor activity against mouse B16-F10 cells implanted in C57BL/6 mouse assessed as tumor weight at 15 mg/kg, po measured after 18 days (reference value: 1.76 gm); type: functional; settings: time 18 day
Method in brief: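 Female C57BL/6J mice, 8 weeks old, injected dorsally with 1 × 10⁶ B16-F10 cells in PBS. Daily oral gavage started the same day (day 1), in 0.5% CMC-Na vehicle. Tumour size and body weight recorded daily, volume = 0.5 × L × W². Sacrifice on day 18, tumours excised and weighed. TGI = (1 − Vt/Vv) × 100.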

[11] = AUC (0 to t) in Sprague-Dawley rat at 9 mg/kg, iv measured upto 24 hrs by LC-MS analysis; type: ADME, organism-based; set-up: route intravenous, dose 9 mg/kg, time <=24; settings: in vivo; method in brief: as §2
[12] = AUC (0 to t) in Sprague-Dawley rat at 45 mg/kg, po measured upto 24 hrs by LC-MS analysis; type: ADME, organism-based; set-up: route oral, dose 45 mg/kg, time <=24; settings: in vivo; method in brief: as §2
[13] = Half life in C57BL/6 mouse at 2 mg/kg, iv measured upto 24 hrs by LC-MS analysis; type: ADME, organism-based; settings: in vivo; method in brief: as §2
[14] = tested on: MC-38; test: Antitumor activity against mouse MC38 cells xenografted in C57BL/6 mouse assessed as reduction in macrophages at 25 mg/kg, po by flow cytometry analysis; type: functional, organism-based
Method in brief: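 Tumours taken from PD-L1-humanized mice carrying MC38-hPD-L1 tumours and dosed orally at 5 or 25 mg/kg daily. Tissue digested to single cells, red cells lysed with ACK buffer, Fc blocked. Surface stain 60 min for CD45, CD3, CD4, CD8, CD335, CD11b, Ly6G, Ly6C and F4/80, with a viability dye. Intracellular FOXP3 stain after permeabilization. Mean ± SEM, n = 7−8, one-way ANOVA.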

[15] = tested on: MC-38; test: Antitumor activity against PD-L1 humanized mouse MC38 cells implanted in PD-L1 humanized C57BL/6 mouse assessed as tumor growth inhibition at 25 mg/kg, po measured after 27 days; type: functional; settings: MC-38, po, 648 h, time 27 day, read-out: TGI; method in brief: as §1
[16] = tested on: MC-38; test: Antitumor activity against mouse MC38 cells implanted in C57BL/6 mouse assessed as tumor growth inhibition at 150 mg/kg, po measured after 18 days; type: functional; settings: MC-38, po, 432 h, time 18 day, read-out: TGI
Method in brief: (§3)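 Female C57BL/6J mice, 8 weeks old, injected dorsally with 1 × 10⁶ MC38 cells in PBS. At 50 mm³, randomized to CMC-Na vehicle, 50, 150 or 300 mg/kg by daily oral gavage. Tumours measured every two days, volume = 0.5 × L × W². Sacrifice after 18 days of treatment. TGI = (1 − Vt/Vv) × 100. n = 8−10.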

[17] = tested on: MC-38; test: Antitumor activity against mouse MC38 cells implanted in C57BL/6 mouse assessed as tumor growth inhibition at 300 mg/kg, po measured after 18 days; type: functional; settings: MC-38, po, 432 h, time 18 day, read-out: TGI; method in brief: as §3

Q: Which IC50 [1] does the source give for `CCOC(=O)[C@@H](CO)NCc1cc(Cl)c(OCc2cccc(-c3ccccc3)c2Br)cc1OCc1ccc2nonc2c1.Cl` here?
A: The IC50 was 0.426 µM.

Q: What about the inhibition in vivo at 5 mg/kg [2] of the same compound?
A: The inhibition in vivo at 5 mg/kg was 19.3%.

Q: What about the Activity [3] of the same compound?
A: The Activity was “Non-Toxic”.

Q: What about the Activity [4] of the same compound?
A: The Activity was “Non-Toxic”.

Q: And the inhibition in vivo at 150 mg/kg [5]?
A: The inhibition in vivo at 150 mg/kg was 58.2%.

Q: What about the inhibition in vivo at 25 mg/kg [6] of the same compound?
A: Its inhibition in vivo at 25 mg/kg is 44.2%.

Q: And the clearance [7]?
A: The clearance was 1.72 L/h/kg.

Q: And the Cmax [8]?
A: Its Cmax is 0.15 µg/mL.

Q: And the Activity [9]?
A: Its Activity is “Non-Toxic”.

Q: And the Activity [10]?
A: Its Activity is 1.27 g.

Q: What about the AUC(0-t) at 24 h [11] of the same compound?
A: The AUC(0-t) at 24 h was 6.28 µg·h/mL.

Q: What about the AUC(0-t) at 24 h [12] of the same compound?
A: The AUC(0-t) at 24 h was 2.86 µg·h/mL.

Q: And the half-life [13]?
A: Its half-life is 2.05 h.

Q: What about the Activity [14] of the same compound?
A: The Activity was “Active”.

Q: And the inhibition in vivo at 25 mg/kg [15]?
A: The inhibition in vivo at 25 mg/kg was 32.5%.

Q: What about the inhibition in vivo at 150 mg/kg [16] of the same compound?
A: Its inhibition in vivo at 150 mg/kg is 55.1%.

Q: And the inhibition in vivo at 300 mg/kg [17]?
A: Its inhibition in vivo at 300 mg/kg is 48.9%.
